Data taken from ChEMBL document CHEMBL3769315 (J Med Chem, 2016).
≈ marks a conversion by molar mass, not a printed value.

Columns and labels:
Hepatitis C virus [1] = test: microbe, parasite or virus in culture; assay type: functional, organism-based, Hepacivirus hominis; details: JFH-1, Huh-7.5.1, 48 h
[2] = Cytotoxicity against human Huh7.5.1 cells assessed as ATP level by luminescence analysis; details: huh-7
[3] = Selectivity index, ratio of CC50 for human Huh7.5.1 cells infected with HCV JFH-1 virus to EC50 for HCV JFH-1 virus
Liver microsome [4] = test: (§1) Metabolic stability in rat liver microsomes assessed as half life by LC-MS/MS analysis in presence of NADPH
HepG2 = test: Cytotoxicity against human HepG2 cells assessed as ATP level by luminescence analysis
Hepatitis C virus [5] = test: microbe, parasite or virus in culture; assay type: functional, Hepacivirus hominis; details: Huh-7, 48 h
Hepatitis C virus [6] = test: Antiviral activity against HCV genotype 1a pseudoparticle infected in human Huh7.5.1 cells assessed as inhibition of virus entry at 10 uM after 4 hrs by luciferase reporter gene assay; assay type: functional, Hepacivirus hominis; details: subtype 1a, Huh-7, 4 h
Hepatitis C virus [7] = test: Antiviral activity against HCV genotype 1b pseudoparticle infected in human Huh7.5.1 cells assessed as inhibition of virus entry at 10 uM after 4 hrs by luciferase reporter gene assay; assay type: functional, Hepacivirus hominis; details: Huh-7, 4 h
Murine leukemia virus = test: Antiviral activity against Murine leukemia virus pseudoparticle infected in human Huh7.5.1 cells at 10 uM after 4 hrs by luciferase reporter gene assay; assay type: functional; details: Huh-7, 4 h
[8] = tested on: Vesicular stomatitis virus; test: Antiviral activity against Vesicular stomatitis virus G pseudoparticle infected in human Huh7.5.1 cells at 10 uM after 4 hrs by luciferase reporter gene assay; assay type: functional; details: Huh-7, 4 h
Hepatitis C virus [9] = test: Antiviral activity against HCV genotype 2a assessed as inhibition of RNA replication at 10 uM by cell-based replicon assay; assay type: functional, Hepacivirus hominis
Method in brief: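 GT 2a subgenomic replicon cells were plated at 10^4/well and incubated overnight. They were then treated with compound (10 μM, or 3.2 or 1 μM for some compounds) for 48 h. Luciferase activity was read and expressed as % of DMSO.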

[10] = (§2) Metabolic stability in human liver microsomes assessed as half life by LC-MS/MS analysis in presence of NADPH
[11] = Metabolic stability in mouse liver microsomes assessed as half life by LC-MS/MS analysis in presence of NADPH
[12] = Solubility of compound in phosphate buffer at pH 7.4
histamine H1 receptor = histamine H1 receptor (Homo sapiens, UniProt P35367); test: in vitro; details: PathHunter cells
histamine H1 receptor, sequence (P35367 whole entry): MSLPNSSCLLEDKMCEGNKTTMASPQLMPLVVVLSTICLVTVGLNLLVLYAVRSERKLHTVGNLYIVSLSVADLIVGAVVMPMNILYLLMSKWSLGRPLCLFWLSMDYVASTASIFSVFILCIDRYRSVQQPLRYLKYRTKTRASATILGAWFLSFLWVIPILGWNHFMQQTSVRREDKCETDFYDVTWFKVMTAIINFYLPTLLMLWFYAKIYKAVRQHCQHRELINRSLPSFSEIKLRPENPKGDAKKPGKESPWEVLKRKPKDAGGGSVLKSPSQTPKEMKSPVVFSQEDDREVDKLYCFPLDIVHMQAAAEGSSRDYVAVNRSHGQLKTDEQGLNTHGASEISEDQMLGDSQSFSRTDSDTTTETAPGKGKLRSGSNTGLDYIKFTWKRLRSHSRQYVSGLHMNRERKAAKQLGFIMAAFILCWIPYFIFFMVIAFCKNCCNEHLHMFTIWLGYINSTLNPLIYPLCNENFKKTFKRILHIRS

[13] = as §1
Liver microsome [14] = test: as §2

[2H]C([2H])([2H])N1CCN([C@@H](c2ccccc2)c2ccc(Cl)cc2)CC1
EC50 (Hepatitis C virus [1]): 0.063 µM
CC50 [2]: 77.9 µM

CCN1CCN(C2c3ccccc3-c3ccc(Br)cc32)CC1 (configuration not stated)
EC50 (Hepatitis C virus [1]): 1.68 µM
CC50 [2]: 53.1 µM
selectivity ratio [3]: 32

CC(C)N1CCN([C@@H](c2ccccc2)c2ccc(Cl)cc2)CC1
EC50 (Hepatitis C virus [1]): 0.013 µM
CC50 [2]: 32.4 µM
selectivity ratio [3]: 2490

CCN1CCN(C(c2ccc(Cl)cc2)c2ccc(Cl)cc2)CC1
t1/2 (Liver microsome [4]): 2.2 min
CC50 (HepG2): 56 µM
inhibition at 10 µM (Hepatitis C virus [5]): 10.1%
inhibition at 10 µM (Hepatitis C virus [6]): 76.6%
inhibition at 10 µM (Hepatitis C virus [7]): 108%
inhibition at 10 µM (Murine leukemia virus): 96.5%
inhibition at 10 µM [8]: 110%
inhibition at 10 µM (Hepatitis C virus [9]): 128%
half-life [10]: 30 min
t1/2 [11]: 12.6 min
solubility kinetic [12]: 17.7 µg/mL (≈ 50.7 µM)
inhibition at 2 h, 0.01 µM (histamine H1 receptor): 31.7%

[2H]C([2H])([2H])CN1CCN([C@@H](c2ccccc2)c2ccc(Cl)cc2)CC1
CC50 [2]: 71.3 µM

COc1ccc(CN2CCN([C@@H](c3ccccc3)c3ccc(Cl)cc3)CC2)c(OC)c1
EC50 (Hepatitis C virus [1]): 0.456 µM
CC50 [2]: 38.4 µM
selectivity ratio [3]: 84

Clc1ccc([C@@H](c2ccccc2)N2CCNCC2)cc1
EC50 (Hepatitis C virus [1]): 0.032 µM
CC50 [2]: 12.5 µM
selectivity ratio [3]: 391

[2H]C([2H])([2H])CN1CCN([C@H](c2ccccc2)c2ccc(Cl)cc2)CC1
CC50 [2]: 81.5 µM
half-life [13]: 174 min

Clc1ccc(C(c2ccc(Cl)cc2)N2CCOCC2)cc1
EC50 (Hepatitis C virus [1]): 29.7 µM
CC50 [2]: 62.1 µM
selectivity ratio [3]: 2

CC(C)CN1CCN([C@@H](c2ccccc2)c2ccc(Cl)cc2)CC1
EC50 (Hepatitis C virus [1]): 0.102 µM
CC50 [2]: 51.7 µM
selectivity ratio [3]: 507

NC(=O)COCCN1CCN(C(c2ccccc2)c2ccc(Cl)cc2)CC1 (racemic)
EC50 (Hepatitis C virus [1]): 0.103 µM
CC50 [2]: > 100 µM
selectivity ratio [3]: > 910

O=C1c2ccccc2C(=O)N1CCOCCN1CCN(C(c2ccccc2)c2ccc(Cl)cc2)CC1 (racemic)
EC50 (Hepatitis C virus [1]): 1.54 µM
CC50 [2]: > 100 µM
selectivity ratio [3]: > 65

CC(C)(C)OC(=O)NCCOCCOCCOCCOCCN1CCN(C(c2ccccc2)c2ccc(Cl)cc2)CC1 (racemic)
EC50 (Hepatitis C virus [1]): 0.199 µM
CC50 [2]: 19 µM
selectivity ratio [3]: 95

CC(=O)NCCOCCOCCOCCOCCN1CCN(C(c2ccccc2)c2ccc(Cl)cc2)CC1 (racemic)
EC50 (Hepatitis C virus [1]): 0.17 µM
CC50 [2]: > 100 µM
selectivity ratio [3]: > 588

NCCOCCOCCOCCOCCN1CCN(C(c2ccccc2)c2ccc(Cl)cc2)CC1 (racemic)
CC50 [2]: 12.2 µM
t1/2 (Liver microsome [4]): 11.7 min
CC50 (HepG2): 12.6 µM
inhibition at 10 µM (Hepatitis C virus [5]): 1.4%
inhibition at 10 µM (Hepatitis C virus [6]): 95.8%
inhibition at 10 µM (Hepatitis C virus [7]): 91.7%
inhibition at 10 µM (Murine leukemia virus): 117%
inhibition at 10 µM [8]: 99.8%
inhibition at 10 µM (Hepatitis C virus [9]): 63.6%
t1/2 (Liver microsome [14]): 26.2 min
t1/2 [11]: 29.1 min
solubility kinetic [12]: 46 µg/mL (≈ 90.9 µM)
inhibition at 2 h, 0.01 µM (histamine H1 receptor): 54.1%

O=C(O)COCCN1CCN(C(c2ccccc2)c2ccc(Cl)cc2)CC1 (racemic) [CETIRIZINE]
EC50 (Hepatitis C virus [1]): > 31.6 µM

CN1CCN(C(c2ccccc2)c2ccc(Cl)cc2)CC1 (racemic) [CHLORCYCLIZINE]
EC50 (Hepatitis C virus [1]): 0.44 µM
CC50 [2]: 49.8 µM
t1/2 (Liver microsome [4]): 4.6 min
inhibition at 10 µM (Hepatitis C virus [5]): 24.9%
inhibition at 10 µM (Hepatitis C virus [6]): 92.5%
inhibition at 10 µM (Hepatitis C virus [7]): 120%
inhibition at 10 µM (Murine leukemia virus): 124%
inhibition at 10 µM [8]: 105%
inhibition at 10 µM (Hepatitis C virus [9]): 102%
t1/2 (Liver microsome [14]): 113 min
t1/2 [11]: 36 min
inhibition at 2 h, 0.01 µM (histamine H1 receptor): 16%

CN1CCCN(C(c2ccccc2)c2ccc(Cl)cc2)CC1 (racemic) [HOMOCHLORCYCLIZINE]
EC50 (Hepatitis C virus [1]): 0.057 µM
CC50 [2]: 12.8 µM
selectivity ratio [3]: 225

OCCOCCN1CCN(C(c2ccccc2)c2ccc(Cl)cc2)CC1 (racemic) [HYDROXYZINE]
EC50 (Hepatitis C virus [1]): 0.032 µM
CC50 [2]: 42.6 µM
selectivity ratio [3]: 1330

Clc1ccc(C(c2ccccc2)N2CCNCC2)cc1 (racemic) [NORCHLORCYCLIZINE]
EC50 (Hepatitis C virus [1]): 0.035 µM
CC50 [2]: 10.4 µM
selectivity ratio [3]: 297
